Laboratory results as given in ChEMBL document CHEMBL2346603, “Discovery of potent dipeptidyl peptidase IV inhibitors through pharmacophore hybridization and hit-to-lead optimization” (Bioorg Med Chem, 2013).
The source made the active and inactive calls. The rule behind the calls is not given here.

Columns and labels:
[1] = Oral bioavailability in Sprague-Dawley rat at 30 mg/kg by LC-MS/MS analysis; assay type: ADME, organism-based; conditions: in vivo
Procedure, shortened: (§1)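 Adult male SD rats (n = 4/group) got a single dose of compound in distilled water, orally or by injection. Blood (100–200 µL) was drawn from the orbit at 11 time points over 24 h. Blood drug levels were measured by LC–MS/MS.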

[2] = Half life in Sprague-Dawley rat blood at 30 mg/kg, po by LC-MS/MS analysis; assay type: ADME, organism-based; set-up: dose 30 mg/kg, route oral; conditions: whole blood; procedure, shortened: as §1
[3] = Mean residence time (0 to infinity) in Sprague-Dawley rat blood at 30 mg/kg, po by LC-MS/MS analysis; assay type: ADME, organism-based; set-up: dose 30 mg/kg, route oral; conditions: whole blood; procedure, shortened: as §1
[4] = Apparent volume of distribution in Sprague-Dawley rat blood at 10 mg/kg, iv by LC-MS/MS analysis; assay type: ADME, organism-based; set-up: dose 10 mg/kg, route intravenous; conditions: whole blood, read-out: Vz; procedure, shortened: as §1
[5] = Apparent clearance in Sprague-Dawley rat blood at 10 mg/kg, iv by LC-MS/MS analysis; assay type: ADME, organism-based; set-up: dose 10 mg/kg, route intravenous; conditions: whole blood, read-out: CL(app) (converted); procedure, shortened: as §1
[6] = AUC (0 to infinity) in Sprague-Dawley rat blood at 30 mg/kg, po by LC-MS/MS analysis; assay type: ADME, organism-based; set-up: time infinity, dose 30 mg/kg, route oral; conditions: whole blood; procedure, shortened: as §1
[7] = target: Dipeptidyl peptidase 9 (Homo sapiens) (UniProt Q86TI2); experiment: Inhibition of DPP9 (unknown origin) up to 10 uM
Chain of Dipeptidyl peptidase 9 (Homo sapiens) (Q86TI2 2-863 limits assumed): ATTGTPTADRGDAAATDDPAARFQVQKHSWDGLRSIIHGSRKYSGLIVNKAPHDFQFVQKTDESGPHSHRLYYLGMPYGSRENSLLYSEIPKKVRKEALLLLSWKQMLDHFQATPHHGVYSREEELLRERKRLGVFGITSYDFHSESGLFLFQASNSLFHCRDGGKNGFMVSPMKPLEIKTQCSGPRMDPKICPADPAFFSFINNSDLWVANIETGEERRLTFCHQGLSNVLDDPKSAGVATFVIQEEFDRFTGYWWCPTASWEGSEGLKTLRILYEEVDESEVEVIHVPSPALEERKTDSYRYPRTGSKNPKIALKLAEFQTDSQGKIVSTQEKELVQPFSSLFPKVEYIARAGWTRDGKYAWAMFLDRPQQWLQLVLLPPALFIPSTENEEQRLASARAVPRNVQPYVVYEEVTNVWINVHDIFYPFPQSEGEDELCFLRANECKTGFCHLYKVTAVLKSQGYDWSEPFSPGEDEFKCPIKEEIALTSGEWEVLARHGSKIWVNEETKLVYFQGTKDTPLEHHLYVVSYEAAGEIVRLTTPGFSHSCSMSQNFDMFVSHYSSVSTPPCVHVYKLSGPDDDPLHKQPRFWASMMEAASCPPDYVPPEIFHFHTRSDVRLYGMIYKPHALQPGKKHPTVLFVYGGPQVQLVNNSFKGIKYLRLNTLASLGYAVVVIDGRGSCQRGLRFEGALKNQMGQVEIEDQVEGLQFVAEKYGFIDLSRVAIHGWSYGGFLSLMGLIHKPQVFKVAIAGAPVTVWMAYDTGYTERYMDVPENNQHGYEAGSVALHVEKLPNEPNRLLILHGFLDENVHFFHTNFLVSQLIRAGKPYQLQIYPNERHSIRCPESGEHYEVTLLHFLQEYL
Procedure, shortened: (§2)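 Compounds were serially diluted from DMSO into 20 mM Tris pH 7.4, 20 mM KCl, 0.1 mg/mL BSA. Enzyme was pre-incubated with compound for 10 min at ambient temperature. Reaction was started with Gly-Pro-AMC (10 µM final). Fluorescence (ex 400/em 505 nm) was read kinetically for 5–10 min or at a 10 min endpoint.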

[8] = Inhibition of CYP3A (unknown origin) up to 30 uM; assay type: ADME; conditions: human
[9] = target: Dipeptidyl peptidase 8 (Homo sapiens) (UniProt Q6V1X1); experiment: Inhibition of DPP8 (unknown origin) up to 10 uM; procedure, shortened: as §2
Chain of Dipeptidyl peptidase 8 (Homo sapiens) (Q6V1X1 whole entry, looked up): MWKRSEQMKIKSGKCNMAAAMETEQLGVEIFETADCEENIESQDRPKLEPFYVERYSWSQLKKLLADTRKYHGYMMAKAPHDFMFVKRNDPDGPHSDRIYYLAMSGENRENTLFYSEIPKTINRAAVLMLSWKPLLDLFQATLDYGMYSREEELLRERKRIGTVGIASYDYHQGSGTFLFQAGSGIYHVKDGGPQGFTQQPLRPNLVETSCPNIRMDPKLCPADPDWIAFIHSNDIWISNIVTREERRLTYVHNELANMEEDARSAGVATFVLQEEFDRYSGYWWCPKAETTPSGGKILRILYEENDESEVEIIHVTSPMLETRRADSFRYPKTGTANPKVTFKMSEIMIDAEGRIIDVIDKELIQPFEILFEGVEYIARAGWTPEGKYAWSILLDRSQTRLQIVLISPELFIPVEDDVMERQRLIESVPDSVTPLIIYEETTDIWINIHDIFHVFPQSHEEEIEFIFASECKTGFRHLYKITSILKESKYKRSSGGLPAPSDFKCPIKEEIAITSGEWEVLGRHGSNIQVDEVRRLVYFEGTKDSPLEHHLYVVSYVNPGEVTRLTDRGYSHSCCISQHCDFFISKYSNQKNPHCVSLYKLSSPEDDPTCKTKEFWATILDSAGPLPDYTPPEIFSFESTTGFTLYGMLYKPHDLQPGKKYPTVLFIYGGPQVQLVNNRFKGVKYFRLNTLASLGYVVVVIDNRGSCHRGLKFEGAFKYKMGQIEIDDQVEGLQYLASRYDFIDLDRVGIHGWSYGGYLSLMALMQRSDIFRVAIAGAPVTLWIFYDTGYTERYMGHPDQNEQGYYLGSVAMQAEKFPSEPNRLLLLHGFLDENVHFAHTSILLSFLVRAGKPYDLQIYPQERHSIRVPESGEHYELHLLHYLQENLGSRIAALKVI

Row | bioavailability [1] | half-life [2] | MRT inf [3] | Vd [4] | clearance [5] | AUC(0-inf) [6] | inhibition [7] | inhibition (INH) [8] | inhibition [9] | SMILES
1 | 41% | 2 h |  |  |  |  |  |  |  | N#Cc1ccccc1Cn1c(N2CCC[C@@H](N)C2)nc2c(Br)c[nH]c2c1=O
2 | 82.9% | 4.9 h | 8.3 h | 4 L/kg | 16.7 mL/min/kg | 25300 ng·h/mL | inactive | Not Active | inactive | CC#CCn1c(N2CCC[C@@H](N)C2)nc2ccn(Cc3nc(C)c4ccccc4n3)c2c1=O
